Results as given in ChEMBL document CHEMBL3352693, “Notolutesins A-J, dolabrane-type diterpenoids from the Chinese liverwort Notoscyphus lutescens” (J Nat Prod, 2014).
Counter-ions that a name gives are not always drawn.

Assays:
Format in all cases: functional, cell-based
[1] = tested on: A549; test: Cytotoxicity against human A549 cells after 24 hrs by MTT assay; conditions: A549, 24 h
Method in brief: (§1)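 Cells seeded 24 h before treatment, then exposed continuously to a range of compound concentrations (dissolved in DMSO) for 24 h. MTT (5 mg/mL in PBS) added, 4 h at 37 °C, 5% CO2; absorbance read at 570 nm. IC50 (50% growth inhibition) derived from plotted data, untreated cells as 100%; at least three experiments. Taxol and adriamycin as positive controls.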

[2] = Cytotoxicity against human PC3 cells after 24 hrs by MTT assay; conditions: PC-3, 24 h; method in brief: as §1
[3] = Cytotoxicity against human NCI-H1688 cells after 24 hrs by MTT assay; conditions: NCI-H1688, 24 h; method in brief: as §1
[4] = tested on: DU-145; test: Cytotoxicity against human DU145 cells after 24 hrs by MTT assay; conditions: DU-145, 24 h; method in brief: as §1

SMILES | IC50 [1] | IC50 [2] | IC50 [3] | IC50 [4]
C=C[C@@]1(C)CC[C@@]2(C)[C@@H](CC[C@]34COC(=O)C3=C[C@@H](O)C[C@@H]42)C1 | > 10 µM | 6.2 µM | > 10 µM | > 10 µM
COc1cccc2c1C(=O)c1c(O)c3c(c(O)c1C2=O)C[C@@](O)(C(=O)CO)C[C@@H]3O[C@H]1C[C@H](N)[C@H](O)[C@H](C)O1 [DOXORUBICIN HYDROCHLORIDE] | 23.7 µM | 11.7 µM | 4.22 µM | 21.4 µM
CC(=O)O[C@H]1C(=O)[C@@]2(C)[C@H]([C@H](OC(=O)c3ccccc3)[C@]3(O)C[C@H](OC(=O)[C@H](O)[C@@H](NC(=O)c4ccccc4)c4ccccc4)C(C)=C1C3(C)C)[C@]1(OC(C)=O)CO[C@@H]1C[C@@H]2O [PACLITAXEL] |  | 0.94 µM | 0.85 µM | 1.79 µM
